Reference: ChEMBL document CHEMBL4842395, “Design and Synthesis of Oleanolic Acid Trimers to Enhance Inhibition of Influenza Virus Entry” (ACS Med Chem Lett, 2021)
The source made the active and inactive calls. No cut-off for these calls is given here.

Tests used:
[1] = Cytotoxicity against MDCK cells assessed as reduction in cell viability by CellTiter-Glo assay; format: cell-based, Canis lupus familiaris; details: dog
Procedure, shortened: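 Viability of normal, uninfected MDCK cells measured by CellTiter-Glo. Medium containing 1% DMSO was the negative control. CC50 is the concentration that reduces viability by 50%.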

[2] = tested on: Influenza A virus; experiment: Antiviral activity against Influenza A virus (A/WSN/1933(H1N1)) infected in MDCK cells assessed as s reduction in virus-induced cytopathic effect after 40 hrs incubation by CellTiter-Glo assay; format: functional, organism-based
Procedure, shortened: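 CPE-based dose–response in MDCK cells infected with A/WSN/33 (H1N1), using the CellTiter-Glo viability read-out. Medium with 1% DMSO was the negative control and oseltamivir phosphate the positive control. IC50 is the concentration giving 50% inhibition of virus-induced CPE. Means of duplicate samples from three independent experiments.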

[3] = tested on: Influenza A virus; experiment: Antiviral activity against Influenza A virus (A/WSN/1933(H1N1)) infected in MDCK cells assessed as inhibition of virus-induced cytopathic effect at 100 uM measured after 40 hrs incubation by inverted microscpic imaging analysis; format: functional
Procedure, shortened: (§1)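 MDCK cells infected with influenza A/WSN/33 (H1N1), with compounds at 100 μM. Viral CPE judged by direct microscopic observation. DMSO served as the negative control and oseltamivir phosphate as the positive control. Triplicate experiments, with standard deviations.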

[4] = Selectivity ratio of CC50 for MDCK cells to IC50 for Influenza A virus A/WSN/33(H1N1) infected in MDCK cells; format: toxicity, cell-based; details: dog, read-out: Ratio CC50/IC50
Procedure, shortened: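 Selectivity index calculated as CC50 (uninfected MDCK cells, CellTiter-Glo) divided by IC50 (inhibition of A/WSN/33 H1N1-induced CPE in MDCK cells).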

[5] = tested on: Influenza B virus; experiment: Antiviral activity against Influenza B virus (B/Sichuan/531/2018(Victoria)) infected in cells assessed as reduction in infected cells; format: functional, organism-based
[6] = Selectivity index, ratio of CC50 for MDCK cells to IC50 for antiviral activity against Influenza A virus (A/Hong Kong/4801/2014 (H3N2)); format: toxicity; details: dog, read-out: Ratio CC50/IC50
[7] = molecular target: Hemagglutinin (Influenza A virus (A/Puerto Rico/8/1934(H1N1))) (UniProt P03452); experiment: Inhibition of hemagglutinin in compound-pretreated Influenza A virus (A/WSN/1933(H1N1)) infected in chicken RBC assessed as reduction in virus-induced agglutination measured after 25 mins; format: cell-based; details: Erythrocyte
Sequence of Hemagglutinin (Influenza A virus (A/Puerto Rico/8/1934(H1N1))) (P03452 whole entry): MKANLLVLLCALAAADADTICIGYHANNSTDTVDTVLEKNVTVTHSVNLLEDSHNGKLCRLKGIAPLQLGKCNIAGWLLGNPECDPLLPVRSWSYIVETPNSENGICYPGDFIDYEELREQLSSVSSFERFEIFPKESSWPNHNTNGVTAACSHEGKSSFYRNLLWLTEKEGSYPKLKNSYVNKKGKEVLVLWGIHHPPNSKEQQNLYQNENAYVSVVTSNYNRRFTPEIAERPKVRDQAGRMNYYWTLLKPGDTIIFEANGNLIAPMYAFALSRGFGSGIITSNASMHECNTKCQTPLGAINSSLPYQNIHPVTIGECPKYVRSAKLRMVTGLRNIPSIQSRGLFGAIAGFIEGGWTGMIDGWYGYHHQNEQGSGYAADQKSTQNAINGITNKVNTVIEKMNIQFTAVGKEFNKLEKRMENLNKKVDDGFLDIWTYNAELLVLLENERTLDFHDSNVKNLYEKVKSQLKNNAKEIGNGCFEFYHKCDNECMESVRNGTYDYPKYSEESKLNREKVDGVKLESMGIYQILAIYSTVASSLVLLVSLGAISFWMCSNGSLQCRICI
Procedure, shortened: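 Hemagglutination inhibition: virus pretreated with compound, then chicken erythrocytes added and incubated a further 25 min at room temperature. Anti-HA antibody served as the positive control.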

[8] = tested on: Influenza A virus; experiment: Antiviral activity against Influenza A virus (A/Hong Kong/4801/2014 (H3N2)) infected in cells assessed as reduction in infected cells; format: functional, organism-based
[9] = Selectivity index, ratio of CC50 for MDCK cells to IC50 for antiviral activity against Influenza A virus (B/Sichuan/531/2018(Victoria)); format: toxicity; details: dog, read-out: Ratio CC50/IC50
[10] = tested on: Influenza A virus; experiment: Antiviral activity against Influenza A virus (A/WSN/1933(H1N1)) infected in MDCK cells assessed as reduction in virus-induced cytopathic effect at 100 uM measured after 40 hrs incubation by inverted microscpic imaging analysis; format: functional, organism-based; procedure, shortened: as §1

Row | Compound | CC50 [1] | IC50 [2] | inhibition at 100 µM [3] | selectivity ratio [4] | IC50 [5] | selectivity ratio [6] | inhibition [7] | IC50 [8] | selectivity ratio [9] | Activity [10]
1 | CC1(C)CC[C@]2(C(=O)NCCOCCn3cc(OCc4cc(COc5cn(CCOCCNC(=O)[C@]67CCC(C)(C)C[C@H]6C6=CC[C@@H]8[C@@]9(C)CC[C@H](O)C(C)(C)[C@@H]9CC[C@@]8(C)[C@]6(C)CC7)nn5)cc(COc5cn(CCOCCNC(=O)[C@]67CCC(C)(C)C[C@H]6C6=CC[C@@H]8[C@@]9(C)CC[C@H](O)C(C)(C)[C@@H]9CC[C@@]8(C)[C@]6(C)CC7)nn5)c4)nn3)CC[C@]3(C)C(=CC[C@@H]4[C@@]5(C)CC[C@H](O)C(C)(C)[C@@H]5CC[C@]43C)[C@@H]2C1 | > 100 µM | 16.7 µM | > 80% | > 5.98 | – | – | – | – | – | –
2 | CC1(C)CC[C@]2(C(=O)NCCc3cn(Cc4cc(Cn5cc(CCNC(=O)[C@]67CCC(C)(C)C[C@H]6C6=CC[C@@H]8[C@@]9(C)CC[C@H](O)C(C)(C)[C@@H]9CC[C@@]8(C)[C@]6(C)CC7)nn5)cc(Cn5cc(CCNC(=O)[C@]67CCC(C)(C)C[C@H]6C6=CC[C@@H]8[C@@]9(C)CC[C@H](O)C(C)(C)[C@@H]9CC[C@@]8(C)[C@]6(C)CC7)nn5)c4)nn3)CC[C@]3(C)C(=CC[C@@H]4[C@@]5(C)CC[C@H](O)C(C)(C)[C@@H]5CC[C@]43C)[C@@H]2C1 | > 100 µM | 31.6 µM | > 80% | > 3.17 | – | – | – | – | – | –
3 | CC1(C)CC[C@]2(C(=O)NCCCc3cn(CC(CO)(Cn4cc(CCCNC(=O)[C@]56CCC(C)(C)C[C@H]5C5=CC[C@@H]7[C@@]8(C)CC[C@H](O)C(C)(C)[C@@H]8CC[C@@]7(C)[C@]5(C)CC6)nn4)Cn4cc(CCCNC(=O)[C@]56CCC(C)(C)C[C@H]5C5=CC[C@@H]7[C@@]8(C)CC[C@H](O)C(C)(C)[C@@H]8CC[C@@]7(C)[C@]5(C)CC6)nn4)nn3)CC[C@]3(C)C(=CC[C@@H]4[C@@]5(C)CC[C@H](O)C(C)(C)[C@@H]5CC[C@]43C)[C@@H]2C1 | > 100 µM | 0.31 µM | > 80% | > 323 | 37.6 µM | > 58.5 | Active | 1710 nM | > 2.66 | Active
4 | CC1(C)CC[C@]2(C(=O)NCCCCCc3cn(Cc4cc(Cn5cc(CCCCCNC(=O)[C@]67CCC(C)(C)C[C@H]6C6=CC[C@@H]8[C@@]9(C)CC[C@H](O)C(C)(C)[C@@H]9CC[C@@]8(C)[C@]6(C)CC7)nn5)cc(Cn5cc(CCCCCNC(=O)[C@]67CCC(C)(C)C[C@H]6C6=CC[C@@H]8[C@@]9(C)CC[C@H](O)C(C)(C)[C@@H]9CC[C@@]8(C)[C@]6(C)CC7)nn5)c4)nn3)CC[C@]3(C)C(=CC[C@@H]4[C@@]5(C)CC[C@H](O)C(C)(C)[C@@H]5CC[C@]43C)[C@@H]2C1 | > 100 µM | – | > 80% | – | – | – | – | – | – | –
5 | CC1(C)CC[C@]2(C(=O)NCCc3cn(CC(CO)(Cn4cc(CCNC(=O)[C@]56CCC(C)(C)C[C@H]5C5=CC[C@@H]7[C@@]8(C)CC[C@H](O)C(C)(C)[C@@H]8CC[C@@]7(C)[C@]5(C)CC6)nn4)Cn4cc(CCNC(=O)[C@]56CCC(C)(C)C[C@H]5C5=CC[C@@H]7[C@@]8(C)CC[C@H](O)C(C)(C)[C@@H]8CC[C@@]7(C)[C@]5(C)CC6)nn4)nn3)CC[C@]3(C)C(=CC[C@@H]4[C@@]5(C)CC[C@H](O)C(C)(C)[C@@H]5CC[C@]43C)[C@@H]2C1 | > 100 µM | 2.87 µM | > 80% | > 34.8 | – | – | – | – | – | –
6 | CC1(C)CC[C@]2(C(=O)NCCCc3cn(Cc4cc(Cn5cc(CCCNC(=O)[C@]67CCC(C)(C)C[C@H]6C6=CC[C@@H]8[C@@]9(C)CC[C@H](O)C(C)(C)[C@@H]9CC[C@@]8(C)[C@]6(C)CC7)nn5)cc(Cn5cc(CCCNC(=O)[C@]67CCC(C)(C)C[C@H]6C6=CC[C@@H]8[C@@]9(C)CC[C@H](O)C(C)(C)[C@@H]9CC[C@@]8(C)[C@]6(C)CC7)nn5)c4)nn3)CC[C@]3(C)C(=CC[C@@H]4[C@@]5(C)CC[C@H](O)C(C)(C)[C@@H]5CC[C@]43C)[C@@H]2C1 | > 100 µM | 0.38 µM | > 80% | > 263 | 28.4 µM | > 37.5 | – | 2670 nM | > 3.53 | –
7 | CC1(C)CC[C@]2(C(=O)NCc3cn(CC(CO)(Cn4cc(CNC(=O)[C@]56CCC(C)(C)C[C@H]5C5=CC[C@@H]7[C@@]8(C)CC[C@H](O)C(C)(C)[C@@H]8CC[C@@]7(C)[C@]5(C)CC6)nn4)Cn4cc(CNC(=O)[C@]56CCC(C)(C)C[C@H]5C5=CC[C@@H]7[C@@]8(C)CC[C@H](O)C(C)(C)[C@@H]8CC[C@@]7(C)[C@]5(C)CC6)nn4)nn3)CC[C@]3(C)C(=CC[C@@H]4[C@@]5(C)CC[C@H](O)C(C)(C)[C@@H]5CC[C@]43C)[C@@H]2C1 | > 100 µM | 4.69 µM | > 80% | > 21.3 | – | – | – | – | – | –
8 | CC1(C)CC[C@]2(C(=O)NCCCCCc3cn(CC(CO)(Cn4cc(CCCCCNC(=O)[C@]56CCC(C)(C)C[C@H]5C5=CC[C@@H]7[C@@]8(C)CC[C@H](O)C(C)(C)[C@@H]8CC[C@@]7(C)[C@]5(C)CC6)nn4)Cn4cc(CCCCCNC(=O)[C@]56CCC(C)(C)C[C@H]5C5=CC[C@@H]7[C@@]8(C)CC[C@H](O)C(C)(C)[C@@H]8CC[C@@]7(C)[C@]5(C)CC6)nn4)nn3)CC[C@]3(C)C(=CC[C@@H]4[C@@]5(C)CC[C@H](O)C(C)(C)[C@@H]5CC[C@]43C)[C@@H]2C1 | > 100 µM | 0.57 µM | > 80% | > 175 | > 100 µM | > 83.3 | – | 1200 nM | – | –
9 | CC1(C)CC[C@]2(C(=O)O)CC[C@]3(C)C(=CC[C@@H]4[C@@]5(C)CC[C@H](O)C(C)(C)[C@@H]5CC[C@]43C)[C@@H]2C1 [OLEANOLIC_ACID] | > 100 µM | 72.3 µM | > 80% | > 1.38 | – | – | – | – | – | –
10 | CC1(C)CC[C@]2(C(=O)NCCCCc3cn(CC(CO)(Cn4cc(CCCCNC(=O)[C@]56CCC(C)(C)C[C@H]5C5=CC[C@@H]7[C@@]8(C)CC[C@H](O)C(C)(C)[C@@H]8CC[C@@]7(C)[C@]5(C)CC6)nn4)Cn4cc(CCCCNC(=O)[C@]56CCC(C)(C)C[C@H]5C5=CC[C@@H]7[C@@]8(C)CC[C@H](O)C(C)(C)[C@@H]8CC[C@@]7(C)[C@]5(C)CC6)nn4)nn3)CC[C@]3(C)C(=CC[C@@H]4[C@@]5(C)CC[C@H](O)C(C)(C)[C@@H]5CC[C@]43C)[C@@H]2C1 | > 100 µM | 25.1 µM | > 80% | > 3.99 | – | – | – | – | – | –
11 | CC1(C)CC[C@]2(C(=O)NCCOCCOCCOCCn3cc(OCc4cc(COc5cn(CCOCCOCCOCCNC(=O)[C@]67CCC(C)(C)C[C@H]6C6=CC[C@@H]8[C@@]9(C)CC[C@H](O)C(C)(C)[C@@H]9CC[C@@]8(C)[C@]6(C)CC7)nn5)cc(COc5cn(CCOCCOCCOCCNC(=O)[C@]67CCC(C)(C)C[C@H]6C6=CC[C@@H]8[C@@]9(C)CC[C@H](O)C(C)(C)[C@@H]9CC[C@@]8(C)[C@]6(C)CC7)nn5)c4)nn3)CC[C@]3(C)C(=CC[C@@H]4[C@@]5(C)CC[C@H](O)C(C)(C)[C@@H]5CC[C@]43C)[C@@H]2C1 | > 100 µM | 9.84 µM | > 80% | > 10.2 | – | – | – | – | – | –
12 | CC1(C)CC[C@]2(C(=O)NCc3cn(Cc4cc(Cn5cc(CNC(=O)[C@]67CCC(C)(C)C[C@H]6C6=CC[C@@H]8[C@@]9(C)CC[C@H](O)C(C)(C)[C@@H]9CC[C@@]8(C)[C@]6(C)CC7)nn5)cc(Cn5cc(CNC(=O)[C@]67CCC(C)(C)C[C@H]6C6=CC[C@@H]8[C@@]9(C)CC[C@H](O)C(C)(C)[C@@H]9CC[C@@]8(C)[C@]6(C)CC7)nn5)c4)nn3)CC[C@]3(C)C(=CC[C@@H]4[C@@]5(C)CC[C@H](O)C(C)(C)[C@@H]5CC[C@]43C)[C@@H]2C1 | > 100 µM | 6.86 µM | > 80% | > 14.6 | – | – | – | – | – | –
13 | CCOC(=O)C1=C[C@@H](OC(CC)CC)[C@H](NC(C)=O)[C@@H](N)C1 [OSELTAMIVIR PHOSPHATE] | > 100 µM | 1.82 µM | > 80% | > 55 | > 100 µM | – | – | > 100000 nM | – | –
